# CSN inh = blocks human CSN-mediated cullin deneddylation; inhibition, % at 12.5 µM; Q92905; AID 651999; Purified CSN, SCF-Nedd8-OG deneddylation, fluorescence polarization; hit rate 0.38% among 360,000;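 active = pattern-corrected inhibition above about 35%, with an unprinted fluorescence ratio check between 0.5 and 1.5, limit read from the data, passing the limit was not always enough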
#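 Detection – fluorescence polarization · System – HEK293T-derived human Csn5 enzyme · Controls – substrate-only high control, full reaction low control · Timing – 90 min, room temperature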
# Rtt109 HAT inh = C. albicans Rtt109 histone acetyltransferase inhibition | AID 540336 | hit rate 0.16% among 330,000 | inhibition, % at 34.9 µM | purified Rtt109/Vps75, ThioGlo CoA-SH fluorescence, 4 h | Q5AAJ8;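 active = inhibition of at least 50% in every replicate; inconclusive = best replicate reaches 50% inhibition but some replicates fall short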
# Target sequence (Q5AAJ8 whole entry, looked up): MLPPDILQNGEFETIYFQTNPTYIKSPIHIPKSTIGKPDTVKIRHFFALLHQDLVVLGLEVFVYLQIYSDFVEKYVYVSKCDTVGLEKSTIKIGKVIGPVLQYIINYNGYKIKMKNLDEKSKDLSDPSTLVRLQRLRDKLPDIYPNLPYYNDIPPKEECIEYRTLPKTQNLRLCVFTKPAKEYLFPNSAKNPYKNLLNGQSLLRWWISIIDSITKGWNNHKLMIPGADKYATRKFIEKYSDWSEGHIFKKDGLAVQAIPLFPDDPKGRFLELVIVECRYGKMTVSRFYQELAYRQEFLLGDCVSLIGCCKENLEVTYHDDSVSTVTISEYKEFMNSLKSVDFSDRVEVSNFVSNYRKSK
# TPT1 inhibitor = inhibitors of Candida albicans tRNA 2'-phosphotransferase TPT1. inhibition, % at 5 µM. hit rate 0.81% among 300,000. recombinant caTPT1, FP RNA substrate dephosphorylation. AID 1962;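 active = inhibition above the mean of all tested compounds plus 3 SD, set per screening campaign, cut at about 24% in these data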
# HNF4A DNA FP = change in binding of human HNF4 alpha to DNA | HNF4a-FITC DNA binding, fluorescence polarization, 1 h | hit rate 0.3% among 360,000 | activity change, % at 10 µM | P41235 | AID 1224865; in the data active = activity change above about 30%, passing the limit was not always enough
# caTPT1 confirm = confirmation of Candida albicans TPT1 inhibitors. recombinant caTPT1, fluorescence polarization, RNase T1 coupled. AID 2149. hit rate 74% among 2,400. shares compounds with TPT1 inhibitor. inhibition, % at 5 µM;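 active = inhibition above the primary screen limit, the mean inhibition of all tested compounds plus 3 SD, cut at about 25% in these data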
# RNase T1 inh = RNase T1 inhibition in TPT1 counter-screen | inhibition, % at 5 µM | RNase T1 cleavage, fluorescence polarization, 1536-well | AID 2153 | shares compounds with TPT1 inhibitor | hit rate 83% among 2,400;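 active = inhibition above the solvent-only control well mean plus 3 SD, limit set per screening run, cut at about 23% in these data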;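 note: inhibitors block cleavage so intact labeled substrate keeps polarization high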
# Target sequence (P00651 whole entry, looked up): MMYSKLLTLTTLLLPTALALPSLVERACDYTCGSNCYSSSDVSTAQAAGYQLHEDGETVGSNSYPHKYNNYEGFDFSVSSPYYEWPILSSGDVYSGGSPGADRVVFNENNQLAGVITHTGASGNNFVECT
# Numbers stand for hits; 0 = inactive; ? = inconclusive; - = no result given. The list is not random: actives were taken first. Their share in the collection is about 1.2%.
SMILES,CSN inh,Rtt109 HAT inh,TPT1 inhibitor,HNF4A DNA FP,caTPT1 confirm,RNase T1 inh
O=C1NC(=S)SC1=Cc1cccs1,0,0,-,0,-,-
Cc1cccc(N=C2NC(=O)/C(=C/c3cccn3C)S2)c1,0,0,30.7,0,36.6,46.0
COCCc1ccc(OC2(C)CCN(Cc3cccc(OCOC)c3)C2)cc1 (centres undefined),0,-,-,0,-,-
Cc1nc2sccn2c(=O)c1S(=O)(=O)Nc1cccc(Cl)c1C,0,0,0,0,-,-
CCc1cccc2cc3c(N)c(C(=O)Nc4ccc(S(=O)(=O)N5CCCC5)cc4)sc3nc12,0,0,38.8,0,32.9,42.4
O=C1/C(=C\c2ccc(-c3ccccc3Cl)o2)SC(=S)N1CC1CCCO1 (centres undefined),0,0,26.7,0,48.2,61.0
CC(C(=O)c1ccc(Br)cc1)[n+]1cccc(NC(=O)c2ccccc2)c1 (centres undefined),0,0,0,0,-,-
COc1cc(/C=C2/C(=O)NN(c3ccc(F)cc3)C2=O)cc(Cl)c1O,0,0,40,0,80,99
O=C(C[C@H]1C/C=C\CC[C@H](Cc2ccc(F)cc2)C(=O)OC[C@@H]2CCCN2C1=O)N[C@H](CO)Cc1ccccc1,0,0,-,0,-,-
COc1cc(/C=C2/C(=O)N(c3cccc(Br)c3)N=C2C)cc(OC)c1O,0,0,69.9,0,86.4,90.6
O=C(O)c1cc(O)c2c(c1)[C@@H]([C@H]1c3cc(C(=O)O)cc(O)c3C(=O)c3c(O[C@@H]4O[C@H](CO)[C@@H](O)[C@H](O)[C@H]4O)cccc31)c1cccc(OC3O[C@H](CO)[C@@H](O)[C@H](O)[C@H]3O)c1C2=O (some centres undefined),0,0,77.4,0,84.0,0
COc1ccc(Nc2ccccc2N)cc1,0,0,37,0,27,35
CCC(=O)C1CCCN(C(=O)c2cccc(OC3CCN(S(C)(=O)=O)CC3)c2)C1 (centres undefined),0,0,0,0,-,-
CC(=O)c1cc(NC(=O)c2ccc(Cl)cc2)c(=O)oc1/C=C/N(C)C,55.3,0,132.2,120.8,107.7,110.4
O=C(O)C(Cc1ccccc1)N1C(=O)/C(=C/c2cccc3ccccc23)SC1=S (centres undefined),-,-,0,-,-,-
CCCN1C=CC(=C/C=C(\C#N)C(=O)OCC)C=C1,-,-,180.6,-,189.8,176.6
CC1(C)CC2(CC(c3ccc(F)cc3)c3ccc(O)cc3O2)NC(=S)N1 (centres undefined),0,0,0,0,-,-
CN(c1ccccc1C(=O)Nc1ccccc1-c1ccccc1)S(C)(=O)=O,0,0,-,0,-,-
N#CC1=C(N)n2c(s/c(=C\c3cccs3)c2=O)=C(C#N)C1c1cccs1 (centres undefined),66.2,0,54.0,0,42.2,54.1
Cc1ccc(/C=N/c2sc(Cc3ccccc3)c(C)c2C(N)=O)o1,0,0,0,0,-,-
CCN1CCc2c(sc(NC(=O)c3ccc(S(=O)(=O)N4CC(C)OC(C)C4)cc3)c2C(N)=O)C1 (centres undefined),0,0,0,0,-,-
CC(C)CC(=O)C1=C(O)C(=O)N(Cc2ccccc2)C1c1ccccc1 (centres undefined),0,0,0,0,-,-
COCC(=O)N1CCC(Oc2ccc(C(=O)NCc3cnc(C)cn3)cc2)CC1,0,0,0,0,-,-
Oc1[nH]c2ccccc2c1N=Nc1cccc(Cl)c1,0,-,0,0,-,-
O=[N+]([O-])c1cccc(C2CC(c3ccccc3)=NN2c2ccccc2)c1 (centres undefined),0,0,0,0,-,-
SMILES,CSN inh,Rtt109 HAT inh,TPT1 inhibitor,HNF4A DNA FP,caTPT1 confirm,RNase T1 inh
COc1ccccc1OCCC(=O)OCC(=O)c1c(N)n(C)c(=O)n(C)c1=O,0,0,113.2,0,0,0
COc1ccc(/C(O)=C/c2nc3ccccc3n(-c3ccccc3)c2=O)cc1,0,0,67,50,66,95
CCOC(=O)[C@@H]1[C@H]2COc3ccc(Br)cc3[C@@H]2N2C(=O)N(c3ccc(C(F)(F)F)cc3)C(=O)[C@@]12C,0,0,0,0,-,-
CNC(=O)/C(C#N)=C/c1cn(CC(=O)OC)c2ccccc12,0,0,0,0,-,-
COc1cc(/C=C2\SC(=N)N(c3ccc(F)cc3)C2=O)ccc1O,0,0,0,0,-,-
COc1cc(/C=C2/C(=O)N(c3ccc(Br)cc3)N=C2C)cc([N+](=O)[O-])c1O,-,-,0,-,-,-
CCOc1ccc(NC(=O)c2ccc(NC(=O)CSc3nc4ccccc4c(=O)[nH]3)cc2)cc1,0,0,52.8,0,0,0
C=CCn1c(SCC(=O)N(CC)C2CCS(=O)(=O)C2)nc2ccccc2c1=O (centres undefined),0,0,52.5,0,0,0
CCNc1ccc(Br)cc(C(=O)/C=C/c2ccc(Cl)cc2Cl)c1=O,0,0,69,0,85,92
COc1cc(/C=C(\C#N)c2nc3c(s2)CCCC3)ccc1O,-,-,146,-,168,152
CC(C)(C)c1ccc(/C=C2\Oc3cc(O)ccc3C2=O)cc1,0,-,30,0,67,72
O=C(COc1ccccc1[N+](=O)[O-])N/N=C/c1ccccn1,0,-,0,0,-,-
COc1cccc(/C=C2\SC(=S)N(C(C(=O)O)c3ccccc3)C2=O)c1OC (centres undefined),0,0,0,0,-,-
Nc1cccc2c1C(=O)N(C(=O)/C=C/c1cccc(F)c1)C2=O,0,0,0,0,-,-
COc1cccc(/C=C2\Oc3cc(OCC(=O)N4CCCC4)ccc3C2=O)c1OC,0,0,0,0,-,-
O=C(C=Cc1ccc2c(c1)OCO2)c1ccccc1,0,0,-,0,-,-
N=c1oc2cc(O)ccc2cc1C(=O)Nc1ccc(Cl)cc1,0,0,50,0,70,80
CCc1ccccc1N(C)S(=O)(=O)c1ccc(-c2cc(C)no2)s1,0,0,0,0,-,-
O=C(Cn1ncc2c3ccccc3n(Cc3cccc(Cl)c3)c2c1=O)NCc1ccccn1,0,0,69,0,84,90
Cc1cc(C(=O)O)ccc1-n1c(C)cc(C=C2C(=O)c3ccccc3C2=O)c1C,0,?,59,0,51,63
O=C(O)COc1ccccc1/C=C1\SC(=S)N(NC(=O)c2ccccc2O)C1=O,0,0,31,0,31,40
C(=N\NC1=Nc2cccc3cccc1c23)/c1ccccc1,0,0,26.3,0,41.8,57.7
COc1ccc(C2CC(c3cccs3)=NN2c2ccc(C=O)cc2)cc1 (centres undefined),-,-,64.8,-,67.0,72.4
Nc1c(N(Cc2ccco2)C(=O)COc2ccccc2F)c(=O)[nH]c(=O)n1Cc1ccccc1,0,0,-,0,-,-
CCOc1cc(/C=N/N=C(N)N)ccc1OCc1ccc(Cl)cc1,0,0,0,0,-,-

# High-throughput results from PubChem BioAssay.
